Data as given in ChEMBL document CHEMBL3351600, “Sulfur, selenium and tellurium pseudopeptides: synthesis and biological evaluation” (Bioorg Med Chem, 2014).
One block for each compound: values may come before it.

Legend:
[1] = Lipophilicity, log K of the compound by HPLC analysis
[2] = system: Saccharomyces cerevisiae; experiment: Antimicrobial activity against Saccharomyces cerevisiae assessed as inhibition at 20 ug/6 mm disk after 1 to 2 days by agar diffusion assay; format: functional
In short: (§1)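 Standard agar diffusion: 6-mm paper disks loaded with 20 µg of compound were placed on inoculated plates. Inhibition-zone diameter (mm) was read after 1 and 2 days of growth.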

[3] = system: Staphylococcus aureus; experiment: Antimicrobial activity against Staphylococcus aureus assessed as inhibition at 20 ug/6 mm disk after 1 to 2 days by agar diffusion assay; format: functional; in short: as §1
[4] = Cytotoxicity against human fibroblasts assessed as cell viability after 24 hrs incubation by MTT assay; format: cell-based; conditions: Fibroblast
In short: (§2)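 Cell lines came from DSMZ; primary human fibroblasts served as non-cancer controls. Cells were grown in medium with 10% FCS, seeded at 50,000 cells/ml, and grown 2 days at 37 °C, 10% CO2. Serial dilutions were then added for 24 h. MTT (final 0.5 mg/ml) was added for 2 h. Formazan was pelleted, PBS-washed, dissolved in isopropanol/0.4% HCl and read at 590 nm. Two parallel experiments were run. IC50 was taken as the concentration giving 50% of untreated-control absorbance.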

[5] = system: A-431; experiment: Cytotoxicity against human A431 cells assessed as cell viability after 24 hrs incubation by MTT assay; format: functional, cell-based; conditions: A-431, 24 h; in short: as §2
[6] = system: Mycolicibacterium phlei; experiment: Antimicrobial activity against Mycobacterium phlei assessed as inhibition at 20 ug/6 mm disk after 1 to 2 days by agar diffusion assay; format: functional; in short: as §1
[7] = system: Pseudomonas aeruginosa; experiment: Antimicrobial activity against Pseudomonas aeruginosa assessed as inhibition at 20 ug/6 mm disk after 1 to 2 days by agar diffusion assay; format: functional; in short: as §1
[8] = system: Klebsiella pneumoniae; experiment: Antimicrobial activity against Klebsiella pneumoniae assessed as inhibition at 20 ug/6 mm disk after 1 to 2 days by agar diffusion assay; format: functional; in short: as §1
[9] = system: Micrococcus luteus; experiment: Antimicrobial activity against Micrococcus luteus assessed as inhibition at 20 ug/6 mm disk after 1 to 2 days by agar diffusion assay; format: functional; in short: as §1
[10] = Octanol-water partition coefficient, log P of the compound by HPLC analysis; format: physicochemical
In short: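 Lipophilicity was measured by reversed-phase HPLC on a Nucleosil C18 column with isocratic water/methanol (3:1) at 0.5 ml/min and UV detection at 230 and 245 nm. Dead time was set with thiourea (t0 0.728 min). Retention factor was k = (tR − t0)/t0, and log P came from a calibration against at least six reference compounds.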

[11] = system: Escherichia coli; experiment: Antimicrobial activity against Escherichia coli tolC assessed as inhibition at 20 ug/6 mm disk after 1 to 2 days by agar diffusion assay; format: functional; in short: as §1
[12] = system: Aspergillus niger; experiment: Antimicrobial activity against Aspergillus niger assessed as inhibition at 20 ug/6 mm disk after 1 to 2 days by agar diffusion assay; format: functional; in short: as §1
[13] = system: Candida albicans; experiment: Antimicrobial activity against Candida albicans assessed as inhibition at 20 ug/6 mm disk after 1 to 2 days by agar diffusion assay; format: functional; in short: as §1
[14] = system: MCF7; experiment: Cytotoxicity against human MCF7 cells assessed as cell viability after 24 hrs incubation by MTT assay; format: functional, cell-based; conditions: MCF7, 24 h; in short: as §2
[15] = system: A-431; experiment: Reduction in ROS in human A431 cells assessed as decrease in hydrogen peroxide level at 0.1 to 10 ng/ml after 1 hr by DCHFA assay; format: functional, cell-based
In short: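 A-431 cells were seeded at 10^5 per well and exposed to a range of compound concentrations for 1 h. They were then loaded with DCHFA probe for 30 min in the dark. Fluorescence was read immediately at ex/em 485/528 nm and expressed as arbitrary units per 10^5 cells.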

Structure (SMILES): O=C(COC(=O)/C=C/c1ccccc1)NCCC[Te]c1ccccc1
diameter of the inhibition zone (DIZ) [2]: 0 mm
diameter of the inhibition zone (DIZ) [3]: 0 mm
IC50 [4]: 11 µM
IC50 [5]: 6 µM
diameter of the inhibition zone (DIZ) [6]: 0 mm
log K [1]: -0.06
diameter of the inhibition zone (DIZ) [7]: 0 mm
diameter of the inhibition zone (DIZ) [8]: 0 mm
diameter of the inhibition zone (DIZ) [9]: 7 mm
logP [10]: 3.01
diameter of the inhibition zone (DIZ) [11]: 0 mm
diameter of the inhibition zone (DIZ) [12]: 0 mm
Activity [15]: Dose-dependent effect
Retention_time: 1.356 min
diameter of the inhibition zone (DIZ) [13]: 0 mm
IC50 [14]: 1 µM

Structure (SMILES): O=C(COC(=O)C#Cc1ccccc1)NCCC[Te]c1ccccc1
diameter of the inhibition zone (DIZ) [2]: 0 mm
diameter of the inhibition zone (DIZ) [3]: 0 mm
IC50 [4]: 7 µM
IC50 [5]: 7 µM
diameter of the inhibition zone (DIZ) [6]: 15 mm
log K [1]: -1.04
diameter of the inhibition zone (DIZ) [7]: 0 mm
diameter of the inhibition zone (DIZ) [8]: 0 mm
diameter of the inhibition zone (DIZ) [9]: 9 mm
logP [10]: 0.9
diameter of the inhibition zone (DIZ) [11]: 0 mm
diameter of the inhibition zone (DIZ) [12]: 0 mm
Activity [15]: Dose-dependent effect
Retention_time: 0.794 min
diameter of the inhibition zone (DIZ) [13]: 0 mm
IC50 [14]: 1 µM

Structure (SMILES): c1ccccc1 [BENZENE]
log K [1]: -0.53

Structure (SMILES): COc1ccc(N(CC(=O)NCCC[Se]c2ccccc2)C(=O)CNC(=O)OC(C)(C)C)cc1
diameter of the inhibition zone (DIZ) [2]: 0 mm
diameter of the inhibition zone (DIZ) [3]: 0 mm
IC50 [4]: ≥ 100 µM
IC50 [5]: ≥ 100 µM
diameter of the inhibition zone (DIZ) [6]: 0 mm
log K [1]: -0.01
diameter of the inhibition zone (DIZ) [7]: 0 mm
diameter of the inhibition zone (DIZ) [8]: 0 mm
diameter of the inhibition zone (DIZ) [9]: 0 mm
logP [10]: 3.3
diameter of the inhibition zone (DIZ) [11]: 0 mm
diameter of the inhibition zone (DIZ) [12]: 0 mm
Retention_time: 1.434 min
diameter of the inhibition zone (DIZ) [13]: 0 mm
IC50 [14]: ≥ 100 µM

Structure (SMILES): NC(N)=S [THIOUREA]
Retention_time: 0.728 min

Structure (SMILES): COc1ccc(N(CC(=O)NCCC[Se]c2ccccc2)C(=O)C#Cc2ccccc2)cc1
diameter of the inhibition zone (DIZ) [2]: 0 mm
diameter of the inhibition zone (DIZ) [3]: 0 mm
IC50 [4]: ≥ 100 µM
IC50 [5]: ≥ 100 µM
diameter of the inhibition zone (DIZ) [6]: 0 mm
log K [1]: -0.25
diameter of the inhibition zone (DIZ) [7]: 0 mm
diameter of the inhibition zone (DIZ) [8]: 0 mm
diameter of the inhibition zone (DIZ) [9]: 0 mm
logP [10]: 2.6
diameter of the inhibition zone (DIZ) [11]: 0 mm
diameter of the inhibition zone (DIZ) [12]: 19 mm
Retention_time: 1.134 min
diameter of the inhibition zone (DIZ) [13]: 0 mm
IC50 [14]: ≥ 100 µM

Structure (SMILES): c1ccc2ccccc2c1
log K [1]: 0.2
Retention_time: 1.894 min

Structure (SMILES): Cc1ccccc1 [TOLUENE]
Retention_time: 1.508 min

Continued, in another order:

log K [1]: -0.12
Retention_time: 1.285 min
Structure (SMILES): Cc1ccc(C(C)C)c(O)c1 [THYMOL]

log K [1]: 0.48
logP [10]: 4.2
Retention_time: 2.94 min
Structure (SMILES): COc1ccc(N(CC(=O)NCCCSc2ccccc2)C(=O)CCSC2=C(C)C(=O)c3ccccc3C2=O)cc1
diameter of the inhibition zone (DIZ) [2]: 0 mm
diameter of the inhibition zone (DIZ) [3]: 0 mm
IC50 [4]: 26 µM
IC50 [5]: 17 µM
diameter of the inhibition zone (DIZ) [6]: 0 mm
diameter of the inhibition zone (DIZ) [7]: 0 mm
diameter of the inhibition zone (DIZ) [8]: 0 mm
diameter of the inhibition zone (DIZ) [9]: 0 mm
diameter of the inhibition zone (DIZ) [11]: 0 mm
diameter of the inhibition zone (DIZ) [12]: 0 mm
diameter of the inhibition zone (DIZ) [13]: 0 mm
IC50 [14]: 16 µM

log K [1]: 0.6
Retention_time: 3.615 min
Structure (SMILES): c1ccc2c(c1)ccc1ccccc12

log K [1]: 0.55
logP [10]: 4.23
Retention_time: 3.297 min
Structure (SMILES): COc1ccc(N(CC(=O)NCCC[Se]c2ccccc2)C(=O)CCSC2=C(C)C(=O)c3ccccc3C2=O)cc1
diameter of the inhibition zone (DIZ) [2]: 0 mm
diameter of the inhibition zone (DIZ) [3]: 0 mm
IC50 [4]: 24 µM
IC50 [5]: 17 µM
diameter of the inhibition zone (DIZ) [6]: 0 mm
diameter of the inhibition zone (DIZ) [7]: 0 mm
diameter of the inhibition zone (DIZ) [8]: 0 mm
diameter of the inhibition zone (DIZ) [9]: 7 mm
diameter of the inhibition zone (DIZ) [11]: 0 mm
diameter of the inhibition zone (DIZ) [12]: 0 mm
diameter of the inhibition zone (DIZ) [13]: 0 mm
IC50 [14]: 8 µM

log K [1]: 0.3
logP [10]: 3.12
Retention_time: 2.17 min
Structure (SMILES): COc1ccc(N(CC(=O)NCCCSc2ccccc2)C(=O)CNC(=O)OC(C)(C)C)cc1
diameter of the inhibition zone (DIZ) [2]: 0 mm
diameter of the inhibition zone (DIZ) [3]: 0 mm
IC50 [4]: ≥ 100 µM
IC50 [5]: ≥ 100 µM
diameter of the inhibition zone (DIZ) [6]: 0 mm
diameter of the inhibition zone (DIZ) [7]: 0 mm
diameter of the inhibition zone (DIZ) [8]: 0 mm
diameter of the inhibition zone (DIZ) [9]: 0 mm
diameter of the inhibition zone (DIZ) [11]: 0 mm
diameter of the inhibition zone (DIZ) [12]: 0 mm
diameter of the inhibition zone (DIZ) [13]: 0 mm
IC50 [14]: ≥ 100 µM

log K [1]: 0.39
logP [10]: 4
Retention_time: 2.514 min
Structure (SMILES): COc1ccc(N(CC(=O)NCCCSc2ccccc2)C(=O)/C=C/c2ccccc2)cc1
diameter of the inhibition zone (DIZ) [2]: 0 mm
diameter of the inhibition zone (DIZ) [3]: 0 mm
IC50 [4]: ≥ 100 µM
IC50 [5]: ≥ 100 µM
diameter of the inhibition zone (DIZ) [6]: 15 mm
diameter of the inhibition zone (DIZ) [7]: 0 mm
diameter of the inhibition zone (DIZ) [8]: 0 mm
diameter of the inhibition zone (DIZ) [9]: 0 mm
diameter of the inhibition zone (DIZ) [11]: 0 mm
diameter of the inhibition zone (DIZ) [12]: 0 mm
diameter of the inhibition zone (DIZ) [13]: 0 mm
IC50 [14]: ≥ 100 µM

log K [1]: -0.94
Retention_time: 0.811 min
Structure (SMILES): CC(=O)Nc1ccccc1 [ACETANILIDE]
